In the library only some 9.4% were active in any assay of this set; here they are far more common.
SKKanGAS inh: blocks kanamycin growth of S. pyogenes SKKanGAS strain; BacTiter-Glo, 6 h; inhibition, % at 7.5 µM; 1.3% of 300,000 active; AID 1662;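 active means mean replicate score, as percent of positive control median, at least 50; inconclusive means mean below 50 but one replicate at or above 50; inactive means mean and every replicate below 50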;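 further: strain carries kanamycin resistance gene driven by streptokinase promoter and grows in 40 µg/ml kanamycin; loss of luminescence reflects streptokinase promoter inhibition or plain growth inhibition; 0% = median of DMSO wells and 100% = positive control at its reference dose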
Beta cell apopt: blocks beta cell apoptosis. 0.8% of 300,000 active. INS-1E cytokine-induced death, ATP luminescence, 48 h; percent of positive-control rescue, neutral wells zero. AID 435005. protection from apoptosis, % (no concentration beside the values);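 active means Every replicate reaches about 75%, or at least half do and their mean reaches it too, limit read from the data; inconclusive means At least half of replicates reach the limit but their mean does not; inactive means Under half of replicates reach the limit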;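 further: 0% = cytokine-treated negative control wells and 100% = positive control rescue; higher means more ATP so stronger rescue from cytokine killing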
Mdm2-MdmX inh: inhibitors of human Mdm2/MdmX interaction. O15151+Q00987. 3% of 330,000 active. inhibition, % at 8 µM. SaOS-2 split-luciferase Mdm2/MdmX complementation, luminescence;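 active means inhibition of at least 50% at 8 µM in the primary screen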
Target sequence (O15151 whole entry, looked up): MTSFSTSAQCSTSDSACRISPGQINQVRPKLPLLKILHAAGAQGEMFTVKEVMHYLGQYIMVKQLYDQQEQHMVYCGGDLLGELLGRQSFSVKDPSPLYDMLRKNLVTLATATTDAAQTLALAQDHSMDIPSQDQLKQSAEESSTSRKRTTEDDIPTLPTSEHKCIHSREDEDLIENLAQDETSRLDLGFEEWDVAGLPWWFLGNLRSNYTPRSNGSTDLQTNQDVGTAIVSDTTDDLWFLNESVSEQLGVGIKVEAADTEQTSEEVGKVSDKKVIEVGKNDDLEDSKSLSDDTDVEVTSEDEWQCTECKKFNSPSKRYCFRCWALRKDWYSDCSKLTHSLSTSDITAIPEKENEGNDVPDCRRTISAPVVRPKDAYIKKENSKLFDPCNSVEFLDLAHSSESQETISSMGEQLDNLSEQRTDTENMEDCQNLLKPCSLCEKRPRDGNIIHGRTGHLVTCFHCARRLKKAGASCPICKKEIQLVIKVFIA
Target sequence (Q00987 whole entry, looked up): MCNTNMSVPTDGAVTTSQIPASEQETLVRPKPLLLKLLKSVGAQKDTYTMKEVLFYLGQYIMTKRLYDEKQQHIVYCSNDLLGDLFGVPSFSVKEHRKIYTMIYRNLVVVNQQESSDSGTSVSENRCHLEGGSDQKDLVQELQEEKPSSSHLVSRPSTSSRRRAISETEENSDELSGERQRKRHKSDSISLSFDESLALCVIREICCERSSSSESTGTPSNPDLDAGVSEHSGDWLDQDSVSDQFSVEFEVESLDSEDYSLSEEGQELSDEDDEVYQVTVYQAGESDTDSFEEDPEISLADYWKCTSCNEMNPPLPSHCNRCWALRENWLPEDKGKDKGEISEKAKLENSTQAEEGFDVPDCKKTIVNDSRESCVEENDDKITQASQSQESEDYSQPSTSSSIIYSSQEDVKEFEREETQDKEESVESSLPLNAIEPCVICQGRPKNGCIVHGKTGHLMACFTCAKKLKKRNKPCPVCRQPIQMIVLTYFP
T cruzi inh: blocks replication of Trypanosoma cruzi | T. cruzi beta-gal in NIH3T3, luminescence, 90 h | inhibition, % (test concentration not listed) | 1.4% of 300,000 active | AID 1885;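 active means mean inhibition across valid replicates above about 55%, limit read from the data; inconclusive means mean below that limit but half or more replicates reach it; inactive means mean below it, under half of replicates reach it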;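 further: signal also drops with host cell toxicity which is not excluded here; 0% = plate median of DMSO wells and 100% = zero luminescence signal; higher percent means less beta-gal luminescence so fewer parasites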
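Assay system: NIH/3T3 host cells with β-galactosidase reporter T. cruzi; input: 5,000 host fibroblasts per well; compound: single 50 nL compound addition per well in DMSO; timing: ≥90 h infection period, 3 h prior cell attachment; measured by: GalScreen β-gal luminescence, detergent lysis, 60 min; evaluation: percent inhibition of parasite-derived β-gal signal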
L major viab: reduces viability of Leishmania major promastigotes; resazurin fluorescence viability; inhibition, % at 10 µM; 9% of 200,000 active; in the data active means inhibition above about 50%;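 further: promastigotes grown with compound for 44 hours at 28 °C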
CSC inhib: blocks cancer stem cells; 1.1% of 300,000 active; inhibition, % at 7.5 µM; cancer stem cell-like cells viability, luminescence; AID 2717; in the data active means inhibition above about 75%; inconclusive means no clear call, values can overlap the other calls; tested in HMLE shEcad cells
Mdm2 MdmX conf: human Mdm2/MdmX binding inhibition, confirmed; shares compounds with Mdm2-MdmX inh; luminescent assay; inhibition, % at 8 µM; 55% of 10,000 active; in the data active means inhibition above about 40%
Full FLuc ctr: inhibits full-length luciferase, flagging false Mdm2/MdmX hits. shares compounds with Mdm2-MdmX inh. SaOS-2 full-length luciferase counterscreen, luminescence. inhibition, % at 8 µM. 77% of 6,200 active. AID 504607;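 active means mean inhibition at 8 µM reaching about 37%, which flags the compound as non-specific, limit read from the data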;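 further: p53-null SaOS-2 cells with luciferase driven by a doxycycline-inducible promoter; compound on cells about two nights before reading with doxycycline added after day one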
* marks the source's active call; other numbers are inactive results; ? = inconclusive; . = no result given.

SMILES	SKKanGAS inh	Beta cell apopt	Mdm2-MdmX inh	T cruzi inh	L major viab	CSC inhib	Mdm2 MdmX conf	Full FLuc ctr
Cc1cc(C2CCCCC2)n(O)c(=O)c1	.	88*	74*	.	.	105*	58*	32
N=c1c(S(=O)(=O)c2ccc(Cl)cc2)cc2c(=O)n3ccccc3nc2n1CCc1ccccc1	15	3	63*	58*	.	19	37	25
COc1ccc(CNS(=O)(=O)c2ccc(C3CNC(=O)C3)cc2)cc1 (stereo not given)	-1	-1	21	-3	0	-4	.	.
CCN1CCN(c2ccc(S(=O)(=O)N3CCCCC3)cc2NC(=O)Cc2ccc(Cl)c(Cl)c2)CC1	-13	14	64*	63*	.	-3	38	80*
CCCn1ncc(CN2CCC(C(=O)Nc3cccc(-c4cccc(F)c4)c3)CC2)c1C	-15	.	87*	57*	.	0	46*	71*
O=c1cc(N2CCN(c3cccc(Cl)c3)CC2)[nH]c(=O)n1C1CCCCC1	-4	89*	84*	16	-1	66	72*	40*
CCS(=O)(=O)c1ncc(Cl)c(C(=O)Nc2ccc(S(=O)(=O)N3CCC(C)CC3)cc2)n1	9	108*	100*	62*	.	118*	100*	52*
Cc1cc(C)c2sc(N(CCCN(C)C)C(=O)c3ccc(S(=O)(=O)N(C)Cc4ccccc4)cc3)nc2c1	22	.	93*	50	.	-7	48*	69*
CSc1ccc(NC(=O)NCCCN2CCC(Cc3ccccc3)CC2)cc1	4	10	61*	10	.	26	16	.
C=C1CCC2[C@](C)(CO)[C@H](O)CC[C@@]2(C)[C@@H]1C/C=C1\C(=O)OC[C@H]1O (stereo not given in full)	0	-17	69*	-29	.	-12	63*	27
COc1cc(OC)c(OC)cc1/C=C/C(=O)c1ccc(NS(=O)(=O)c2ccc(C)cc2)cc1	37	.	59*	23	62*	43	28	.
NC(=O)CC(NC(=O)c1ccc(Br)cc1)c1ccc(NC2CCCCCC2)c([N+](=O)[O-])c1 (stereo not given)	20	-7	19	22	.	18	.	.
C=CCN=C1NN=C(c2cc(C)n(CCOC)c2C)CS1	6	-2	86*	-1	2	-8	90*	31
O=c1cc(-c2ccccc2Cl)oc2c([N+](=O)[O-])c(O)cc(O)c12	26	9	83*	15	11	1	76*	21
O=Cc1cccnc1SCc1ccccc1	9	5	48	9	.	0	.	.
CCCCn1nc2cc(C(=O)NCC3CC3)ccc2c1OCC	2	1	16	9	-5	-8	.	.
O=C(NNC(=O)c1cccs1)c1cccc(F)c1	-6	-6	-18	5	.	-15	.	.
O=C(COC(=O)COc1ccc(Br)cc1)NC1CCCC1	.	-1	20	.	.	-1	.	.
COc1ccc([C@@H]2[C@@H]3C(=O)N(C(C)(C)C)C(=O)[C@@H]3[C@]3(Cc4ccc(Cl)cc4)C(=O)N(c4ccc(Br)cc4)C(=O)N23)cc1	7	7	74*	29	.	7	91*	27
O=C1Cc2ccccc2N1c1ccccc1	3	.	-52	-1	-7	-8	.	.
COc1ccc(OC)c(Nc2cc(C)nc3ccc(C)cc23)c1	-4	6	68*	40	.	44	58*	48*
COCCCNC(=O)C[C@H]1C[C@H](C(=O)N2CCOCC2)[C@@]2(CCC3CCCC3)c3[nH]c4cc(CCC(=O)N(C)C)ccc4c3CCN2C1=O	.	.	-6	.	.	.	.	.
COc1cc2nc(N3CCN(c4cc(C)ccc4C)CC3)nc(N)c2cc1OC	-6	118*	95*	56*	.	106*	86*	51*
COc1ccc(OC)c2sc(N(CCCN(C)C)C(=O)c3ccc(S(=O)(=O)N4CCc5ccccc5C4)cc3)nc12	4	100*	99*	60*	.	101*	100*	1
C=CC[C@@H](CC(=O)N[C@@H](CO)Cc1ccccc1)C(=O)N[C@H](COC(=O)[C@@H](CC=C)Cc1ccc(F)cc1)Cc1ccccc1	.	-9	53*	.	.	-17	35	55*
SMILES	SKKanGAS inh	Beta cell apopt	Mdm2-MdmX inh	T cruzi inh	L major viab	CSC inhib	Mdm2 MdmX conf	Full FLuc ctr
O=C(c1cccc(N2CCCC2=O)c1)N1CCN(c2cccc(Cl)c2)CC1	8	16	57*	-1	.	-23	68*	48*
CCCCN(C1CCS(=O)(=O)C1)S(=O)(=O)c1ccc(OC)c(OC)c1 (stereo not given)	15	-5	-1	-7	.	-5	.	.
O=c1[nH]c(CN2CCN(c3ccccc3)CC2)nc2scc(-c3ccccc3)c12	9	-11	72*	-31	67*	49	73*	54*
O=C(NCC1CCCO1)c1ccc2c(=O)n(Cc3cccc(Br)c3)c(=S)[nH]c2c1 (stereo not given)	9	20	58*	3	-5	22	30	.
C[n+]1cc(-c2ccccc2)n2c1CCCCC2	-2	6	-4	-20	-4	.	.	.
NS(=O)(=O)c1ccc(CNC(=O)c2cc(-c3ccccn3)nc3ccc(Cl)cc23)cc1	-10	.	51*	-16	3	-15	14	.
CCN(c1cccc(C)c1)S(=O)(=O)c1ccc2c(c1)oc(=O)n2C	-1	.	-1	7	.	9	.	.
CC(CCc1ccccc1)NC(=O)c1cccs1 (stereo not given)	-1	-2	14	-11	-1	-3	.	.
COc1ccc(NS(=O)(=O)c2ccc(-c3coc(C)n3)cc2)cc1	2	5	19	14	.	9	.	.
O=C(CCN1CCN(C(c2ccccc2)c2ccccc2)CC1)N/N=C/c1ccc(O)cc1O	8	-9	60*	1	25	.	69*	37*
O=C(CNC(=O)c1ccc(F)cc1)Nc1ccccc1C(F)(F)F	3	-8	-21	9	.	-11	.	.
Cc1noc(C)c1COc1ccccc1C(=O)N1CCN(c2cccc(C(F)(F)F)c2)CC1	.	11	12	.	.	.	.	.
Cc1nc2c(-c3ccc(F)cc3)cnn2c(N)c1-c1ccc(F)cc1	7	5	61*	32	.	21	47*	144*
Cc1ccc(-n2c(C)c([N+](=O)[O-])c3ccc(O)c(CN(C)C)c32)cc1	0	-6	85*	0	3	-27	80*	54*
CNC(=O)c1ccc(C)c(NC(=O)C2=C(C)OCCS2)c1	2	-20	17	-16	.	-12	.	.
CCCn1c(NC(=S)Nc2ccccc2)nc2ccccc21	4	43	52*	46	31	26	39	.
C[C@H](CO)N1C[C@H](C)[C@@H](CN(C)C(=O)Nc2ccc(C(F)(F)F)cc2)Oc2c(NC(=O)Nc3ccc(C(F)(F)F)cc3)cccc2C1=O	.	7	84*	.	.	106*	-6	.
